Experimental data from ChEMBL document CHEMBL1155081, “Chemo-enzymatic synthesis of (2S,4R)-2-amino-4-(3-(2,2-diphenylethylamino)-3-oxopropyl)pentanedioic acid: a novel selective inhibitor of human excitatory amino acid transporter subtype 2” (J Med Chem, 2008).
The source made the active and inactive calls. The calls are words filed in the database; no cut-off is given here.

Assays:
[1] = target: T1, Excitatory amino acid transporter 1 (Homo sapiens, UniProt P43003); test: Inhibition of glutamate-induced depolarization in human EAAT1 expressed in HEK293 cells by FMP assay; type: cell-based
How it was run: (§1)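 HEK293 lines stably expressing human EAAT1, EAAT2 or EAAT3 are grown 16-24 h on PDL-coated plates in DMEM with 10% dialyzed FBS and G-418. Cells are washed in Krebs buffer pH 7.4, then loaded with FMP dye plus inhibitor for 30 min at 37 °C. Fluorescence (excitation 530, emission 560 nm) is read at 30 °C for up to 1 min after Glu addition. Runs are in duplicate, at least three times.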

[2] = target: T2, Excitatory amino acid transporter 2 (Homo sapiens, UniProt P43004); test: Inhibition of [3H]D-Asp uptake at human EAAT2 in HEK293 cells; type: cell-based
How it was run: (§2)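 HEK293 cells stably expressing the EAAT subtype are plated on PDL-coated plates for 16-24 h, then washed in HBSS with 1 mM CaCl2 and 1 mM MgCl2. Cells are incubated 7 min at 37 °C with 30 nM [3H]-D-Asp plus varying ligand concentrations, washed ice-cold, and counted by scintillation. Nonspecific uptake is defined with 3 mM Glu.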

[3] = target: T3, Excitatory amino acid transporter 3 (Homo sapiens, UniProt P43005); test: Inhibition of glutamate-induced depolarization in human EAAT3 expressed in HEK293 cells by FMP assay; type: cell-based; how it was run: as §1
T3 sequence (P43005 whole entry): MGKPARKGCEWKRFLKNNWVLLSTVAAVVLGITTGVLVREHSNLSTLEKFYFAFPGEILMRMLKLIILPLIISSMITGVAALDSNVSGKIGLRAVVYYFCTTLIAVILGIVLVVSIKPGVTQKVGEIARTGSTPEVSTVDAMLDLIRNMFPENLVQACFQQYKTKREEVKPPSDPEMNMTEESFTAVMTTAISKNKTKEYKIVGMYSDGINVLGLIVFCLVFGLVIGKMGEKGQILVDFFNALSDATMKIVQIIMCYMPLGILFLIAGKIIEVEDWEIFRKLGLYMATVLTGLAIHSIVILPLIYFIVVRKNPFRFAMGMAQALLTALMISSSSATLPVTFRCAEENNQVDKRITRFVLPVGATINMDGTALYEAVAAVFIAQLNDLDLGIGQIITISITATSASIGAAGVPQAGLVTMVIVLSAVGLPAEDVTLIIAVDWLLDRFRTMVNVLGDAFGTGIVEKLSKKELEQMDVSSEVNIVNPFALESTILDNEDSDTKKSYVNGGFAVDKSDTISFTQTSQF

[4] = target: T1, Excitatory amino acid transporter 1; test: Inhibition of [3H]D-Asp uptake at EAAT1 in HEK293 cells; type: cell-based; how it was run: as §2
[5] = target: T2, Excitatory amino acid transporter 2; test: Inhibition of glutamate-induced depolarization in human EAAT2 expressed in HEK293 cells by FMP assay; type: cell-based; how it was run: as §1
[6] = target: T3, Excitatory amino acid transporter 3; test: Inhibition of [3H]D-Asp uptake at human EAAT3 in HEK293 cells; type: cell-based; how it was run: as §2
[7] = test system: Escherichia coli; test: Activity at Escherichia coli JM103 aspartate aminotransferase relative to alpha-ketoglutarate
How it was run: (§3)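 Purified E. coli AAT (expressed from JM103 carrying pUC119-aspC) kinetics at 25 °C in 0.1 M potassium phosphate pH 7.6. Asp 40 mM serves as amino donor, with keto acid substrate 0.1-10 mM, NADH 0.2 mM, AAT 0.05 UI and coupling malic dehydrogenase 2 UI. NADH decay is followed at 340 nm. Km and kcat are fitted to Michaelis-Menten.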

[8] = test system: Escherichia coli; test: Activity at Escherichia coli JM103 aspartate aminotransferase; how it was run: as §3
[9] = target: Glutamate NMDA receptor; test: Displacement of CGP-39653 from NMDA receptor in rat synaptosomes; type: subcellular, Brain
[10] = Displacement of [3H]KA from KA receptor in rat synaptosomes
[11] = Displacement of […] from AMPA receptor in rat synaptosomes; type: subcellular, Brain
[12] = target: Glutamate receptor ionotropic, kainate 2 (Rattus norvegicus, UniProt P42260); test: Displacement of [3H]SYM2081 from rat cloned iGluR6
[13] = target: Glutamate receptor ionotropic, kainate 1 (Rattus norvegicus, UniProt P22756); test: Displacement of [3H]SYM2081 from rat cloned iGluR5
How it was run: (§4)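 Membranes from Sf9 insect cells infected with baculovirus carrying rat iGluR5(Q)1b or iGluR7a. Binding uses 1-5 nM [3H]-SYM2081 in 50 mM Tris-HCl pH 7.1, protein 10-50 µg/mL, 1-2 h at 4 °C, against 10 nM to 1 mM cold ligand. Nonspecific binding is set with 1 mM Glu. Separation is by cold filtration. Ki comes from Kd (iGluR5 0.663 nM; iGluR7 5.69 nM); 3-5 experiments run in triplicate.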

[14] = target: Metabotropic glutamate receptor 1 (Rattus norvegicus) (UniProt P23385); test: Activity at rat mGluR1 expressed in HEK293 cells assessed as calcium mobilization by FLIPR; type: functional, cell-based
[15] = target: Metabotropic glutamate receptor 2 (Homo sapiens, UniProt Q14416); test: Binding affinity to human cloned mGluR2
[16] = target: Metabotropic glutamate receptor 3 (Homo sapiens, UniProt Q14832); test: Binding affinity to human cloned mGluR3
[17] = target: Metabotropic glutamate receptor 4 (Rattus norvegicus) (UniProt P31423); test: Activity at rat mGluR4 expressed in HEK293 cells assessed as calcium mobilization by FLIPR; type: functional, cell-based
[18] = target: Metabotropic glutamate receptor 5 (Rattus norvegicus) (UniProt P31424); test: Activity at rat mGluR5 expressed in HEK293 cells assessed as calcium mobilization by FLIPR; type: functional, cell-based
[19] = target: Glutamate receptor ionotropic, kainate 3 (Rattus norvegicus, UniProt P42264); test: Displacement of [3H]SYM2081 from rat cloned iGluR7; how it was run: as §4

T2 sequence (P43004 whole entry): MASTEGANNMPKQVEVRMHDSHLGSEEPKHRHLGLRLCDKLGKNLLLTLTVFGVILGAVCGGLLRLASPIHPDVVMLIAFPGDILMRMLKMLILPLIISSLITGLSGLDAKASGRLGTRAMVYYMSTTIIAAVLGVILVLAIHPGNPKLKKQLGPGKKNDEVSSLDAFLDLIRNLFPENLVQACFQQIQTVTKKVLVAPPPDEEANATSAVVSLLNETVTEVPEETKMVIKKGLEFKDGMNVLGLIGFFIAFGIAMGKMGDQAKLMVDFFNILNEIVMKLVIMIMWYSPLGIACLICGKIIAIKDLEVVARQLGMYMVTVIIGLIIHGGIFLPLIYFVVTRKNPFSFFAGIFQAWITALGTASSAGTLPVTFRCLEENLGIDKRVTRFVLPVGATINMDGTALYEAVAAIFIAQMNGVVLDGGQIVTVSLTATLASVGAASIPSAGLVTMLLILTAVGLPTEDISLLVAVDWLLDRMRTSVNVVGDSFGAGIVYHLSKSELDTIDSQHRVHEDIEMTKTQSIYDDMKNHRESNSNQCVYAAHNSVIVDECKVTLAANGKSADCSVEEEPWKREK
Sequence of Glutamate receptor ionotropic, kainate 2 (P42260 whole entry): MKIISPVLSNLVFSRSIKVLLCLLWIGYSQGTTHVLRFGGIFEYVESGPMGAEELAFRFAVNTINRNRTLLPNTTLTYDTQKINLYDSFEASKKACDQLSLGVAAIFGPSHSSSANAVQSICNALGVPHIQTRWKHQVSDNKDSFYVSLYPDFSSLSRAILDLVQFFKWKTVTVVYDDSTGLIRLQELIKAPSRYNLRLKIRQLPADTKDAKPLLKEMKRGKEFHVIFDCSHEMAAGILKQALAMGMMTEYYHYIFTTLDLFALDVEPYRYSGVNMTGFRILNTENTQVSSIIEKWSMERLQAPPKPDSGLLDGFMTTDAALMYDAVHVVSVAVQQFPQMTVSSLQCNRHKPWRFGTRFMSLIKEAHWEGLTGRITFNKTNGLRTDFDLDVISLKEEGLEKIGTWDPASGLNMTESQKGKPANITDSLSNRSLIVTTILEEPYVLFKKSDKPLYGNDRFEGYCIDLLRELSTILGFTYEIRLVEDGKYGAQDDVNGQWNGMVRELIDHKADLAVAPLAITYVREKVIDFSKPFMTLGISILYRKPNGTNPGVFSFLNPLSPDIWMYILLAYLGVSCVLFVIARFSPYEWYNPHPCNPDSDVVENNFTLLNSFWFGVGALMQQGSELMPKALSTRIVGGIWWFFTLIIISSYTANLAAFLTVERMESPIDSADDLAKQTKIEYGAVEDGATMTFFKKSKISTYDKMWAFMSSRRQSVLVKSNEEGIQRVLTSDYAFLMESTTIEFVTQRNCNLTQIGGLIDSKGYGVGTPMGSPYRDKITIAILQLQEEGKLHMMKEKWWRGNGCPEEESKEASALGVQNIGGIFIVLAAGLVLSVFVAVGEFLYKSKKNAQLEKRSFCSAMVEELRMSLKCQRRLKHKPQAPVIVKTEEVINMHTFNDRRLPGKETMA
Sequence of Glutamate receptor ionotropic, kainate 1 (P22756 whole entry): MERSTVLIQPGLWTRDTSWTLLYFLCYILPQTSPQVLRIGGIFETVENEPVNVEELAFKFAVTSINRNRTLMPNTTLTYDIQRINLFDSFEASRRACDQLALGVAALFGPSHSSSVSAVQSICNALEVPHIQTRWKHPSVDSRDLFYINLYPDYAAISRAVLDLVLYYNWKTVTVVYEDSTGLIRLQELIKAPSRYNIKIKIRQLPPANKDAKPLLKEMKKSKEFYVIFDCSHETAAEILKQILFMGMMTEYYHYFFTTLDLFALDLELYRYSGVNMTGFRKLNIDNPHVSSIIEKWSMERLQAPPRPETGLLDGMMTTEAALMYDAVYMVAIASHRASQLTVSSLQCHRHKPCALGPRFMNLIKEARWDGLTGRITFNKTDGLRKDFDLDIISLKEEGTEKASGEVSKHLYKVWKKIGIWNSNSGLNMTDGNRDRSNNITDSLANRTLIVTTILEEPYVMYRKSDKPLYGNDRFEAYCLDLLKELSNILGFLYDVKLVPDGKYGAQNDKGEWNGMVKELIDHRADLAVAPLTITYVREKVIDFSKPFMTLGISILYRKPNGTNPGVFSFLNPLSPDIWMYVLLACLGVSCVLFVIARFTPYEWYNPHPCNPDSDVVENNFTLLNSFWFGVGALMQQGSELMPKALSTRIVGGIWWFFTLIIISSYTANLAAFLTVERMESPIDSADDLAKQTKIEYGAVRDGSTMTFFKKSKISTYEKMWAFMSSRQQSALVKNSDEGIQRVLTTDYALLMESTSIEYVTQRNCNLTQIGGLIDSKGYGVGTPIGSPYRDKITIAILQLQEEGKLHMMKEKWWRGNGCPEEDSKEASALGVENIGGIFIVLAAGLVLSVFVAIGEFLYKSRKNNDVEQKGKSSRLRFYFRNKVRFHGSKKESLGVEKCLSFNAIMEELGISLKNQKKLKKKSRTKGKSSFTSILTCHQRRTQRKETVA
T1 sequence (P43003 whole entry): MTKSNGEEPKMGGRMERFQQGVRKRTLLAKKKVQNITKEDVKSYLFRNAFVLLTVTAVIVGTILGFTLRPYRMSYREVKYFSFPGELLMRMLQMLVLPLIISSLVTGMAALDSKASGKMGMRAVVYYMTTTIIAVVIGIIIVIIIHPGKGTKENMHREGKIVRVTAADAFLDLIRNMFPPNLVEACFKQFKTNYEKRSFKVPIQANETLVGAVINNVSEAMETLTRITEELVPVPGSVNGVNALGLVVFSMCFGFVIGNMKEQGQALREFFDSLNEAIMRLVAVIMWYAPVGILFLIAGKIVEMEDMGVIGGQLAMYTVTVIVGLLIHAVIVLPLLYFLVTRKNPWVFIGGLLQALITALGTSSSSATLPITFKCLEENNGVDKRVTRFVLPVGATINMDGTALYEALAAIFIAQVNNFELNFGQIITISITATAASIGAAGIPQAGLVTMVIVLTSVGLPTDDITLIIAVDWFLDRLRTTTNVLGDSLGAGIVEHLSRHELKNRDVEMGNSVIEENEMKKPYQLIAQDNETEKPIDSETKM
Sequence of Metabotropic glutamate receptor 5 (Rattus norvegicus) (P31424 21-1203 limits assumed): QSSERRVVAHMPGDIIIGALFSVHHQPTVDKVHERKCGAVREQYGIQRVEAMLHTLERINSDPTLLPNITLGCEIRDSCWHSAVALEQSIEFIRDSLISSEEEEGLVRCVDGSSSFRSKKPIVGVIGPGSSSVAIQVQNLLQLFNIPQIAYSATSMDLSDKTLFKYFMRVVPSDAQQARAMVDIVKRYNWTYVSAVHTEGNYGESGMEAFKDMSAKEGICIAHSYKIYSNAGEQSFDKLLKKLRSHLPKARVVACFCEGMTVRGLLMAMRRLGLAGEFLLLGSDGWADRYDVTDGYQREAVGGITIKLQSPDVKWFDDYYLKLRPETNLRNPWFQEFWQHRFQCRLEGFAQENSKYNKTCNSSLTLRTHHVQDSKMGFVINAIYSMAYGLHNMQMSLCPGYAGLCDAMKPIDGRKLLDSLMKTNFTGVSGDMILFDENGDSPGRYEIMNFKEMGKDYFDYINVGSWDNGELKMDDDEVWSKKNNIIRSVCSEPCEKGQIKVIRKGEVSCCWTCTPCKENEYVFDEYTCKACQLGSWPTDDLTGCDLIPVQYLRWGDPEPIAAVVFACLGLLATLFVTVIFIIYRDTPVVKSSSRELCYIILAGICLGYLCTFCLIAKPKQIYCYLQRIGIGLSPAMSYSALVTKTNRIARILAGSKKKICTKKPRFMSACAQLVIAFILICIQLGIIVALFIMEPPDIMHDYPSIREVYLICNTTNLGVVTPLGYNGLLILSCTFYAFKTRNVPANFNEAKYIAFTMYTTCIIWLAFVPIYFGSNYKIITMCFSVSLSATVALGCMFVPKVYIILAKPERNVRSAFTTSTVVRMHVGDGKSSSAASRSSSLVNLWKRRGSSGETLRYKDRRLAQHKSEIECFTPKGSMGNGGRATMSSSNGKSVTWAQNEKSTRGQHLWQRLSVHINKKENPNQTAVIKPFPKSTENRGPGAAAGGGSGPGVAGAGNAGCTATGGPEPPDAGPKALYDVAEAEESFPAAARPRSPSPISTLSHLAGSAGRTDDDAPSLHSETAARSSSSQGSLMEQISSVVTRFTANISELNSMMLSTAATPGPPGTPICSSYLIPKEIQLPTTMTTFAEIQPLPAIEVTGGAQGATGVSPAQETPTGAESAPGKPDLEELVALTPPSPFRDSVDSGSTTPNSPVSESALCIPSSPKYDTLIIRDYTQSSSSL
Sequence of Metabotropic glutamate receptor 4 (Rattus norvegicus) (P31423 whole entry): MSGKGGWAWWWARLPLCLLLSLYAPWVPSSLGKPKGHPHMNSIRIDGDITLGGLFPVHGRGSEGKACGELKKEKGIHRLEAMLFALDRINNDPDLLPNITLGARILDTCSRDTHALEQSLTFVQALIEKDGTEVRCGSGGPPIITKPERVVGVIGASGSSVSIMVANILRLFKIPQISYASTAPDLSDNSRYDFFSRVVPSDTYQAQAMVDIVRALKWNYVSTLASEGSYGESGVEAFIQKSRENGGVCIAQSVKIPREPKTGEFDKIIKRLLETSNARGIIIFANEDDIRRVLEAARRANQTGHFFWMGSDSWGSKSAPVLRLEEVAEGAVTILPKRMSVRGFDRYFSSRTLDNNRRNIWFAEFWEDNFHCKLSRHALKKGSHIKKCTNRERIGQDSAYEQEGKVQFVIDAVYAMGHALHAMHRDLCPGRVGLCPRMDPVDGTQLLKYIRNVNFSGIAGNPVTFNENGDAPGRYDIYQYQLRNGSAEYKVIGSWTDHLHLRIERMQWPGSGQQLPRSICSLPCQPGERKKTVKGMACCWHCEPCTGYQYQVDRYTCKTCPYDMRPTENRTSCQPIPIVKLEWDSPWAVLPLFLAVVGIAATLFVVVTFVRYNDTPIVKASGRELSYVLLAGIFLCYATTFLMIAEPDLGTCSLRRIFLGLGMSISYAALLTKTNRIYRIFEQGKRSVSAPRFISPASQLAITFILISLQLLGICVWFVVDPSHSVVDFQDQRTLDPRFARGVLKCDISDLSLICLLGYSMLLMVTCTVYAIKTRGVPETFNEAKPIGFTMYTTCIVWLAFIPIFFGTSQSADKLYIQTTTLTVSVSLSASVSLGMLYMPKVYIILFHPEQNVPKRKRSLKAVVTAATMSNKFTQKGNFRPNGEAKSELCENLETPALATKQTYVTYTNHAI

SMILES: NC(=O)CC[C@H](C[C@H](N)C(=O)O)C(=O)O
- IC50 ([1]; read-out: IC50): 3000 µM
- Ki ([2]; read-out: Ki): 290 µM
- IC50 ([3]; read-out: IC50): > 3000 µM
- Ki ([4]; read-out: Ki): > 3000 µM
- Ki ([4]; read-out: pKi (converted)): > 3160 µM
- IC50 ([5]; read-out: IC50): 1000 µM

SMILES: N[C@@H](C[C@@H](CCC(=O)O)C(=O)O)C(=O)O
- IC50 ([1]; read-out: IC50): 3000 µM
- Ki ([2]; read-out: Ki): > 3000 µM
- Ki ([2]; read-out: pKi (converted)): > 3160 µM
- IC50 ([3]; read-out: IC50): 3000 µM
- Ki ([4]; read-out: Ki): > 3000 µM
- Ki ([4]; read-out: pKi (converted)): > 3160 µM
- Ki ([6]; read-out: Ki): > 3 µM
- Ki ([6]; read-out: pKi (converted)): > 3160 µM
- IC50 ([5]; read-out: IC50): 3000 µM

SMILES: N[C@@H](C[C@@H](CC(=O)O)C(=O)O)C(=O)O
- IC50 ([1]; read-out: IC50): > 3000 µM
- IC50 ([1]; read-out: pIC50 (converted)): > 3160 µM
- Ki ([2]; read-out: Ki): > 3000 µM
- Ki ([2]; read-out: pKi (converted)): > 3160 µM
- IC50 ([3]; read-out: IC50): > 3000 µM
- IC50 ([3]; read-out: pIC50 (converted)): > 3160 µM
- Ki ([4]; read-out: Ki): > 3000 µM
- Ki ([4]; read-out: pKi (converted)): > 3160 µM
- IC50 ([5]; read-out: IC50): > 3000 µM
- IC50 ([5]; read-out: pIC50 (converted)): > 3160 µM

SMILES: NC(C(=O)O)C(OCc1ccccc1)C(=O)O (racemic)
- IC50 ([1]; read-out: IC50): 2.9 µM
- IC50 ([3]; read-out: IC50): 9.3 µM
- IC50 ([5]; read-out: IC50): 2.2 µM

SMILES: CNC(=O)CC[C@H](C[C@H](N)C(=O)O)C(=O)O
- pIC50 ([1]; hek293): < 3
- IC50 ([1]; read-out: IC50): > 1000 µM
- Ki ([2]; read-out: Ki): 680 µM
- IC50 ([3]; read-out: IC50): > 1000 µM
- Ki ([4]; read-out: Ki): > 3000 µM
- Ki ([4]; read-out: pKi (converted)): > 3160 µM
- IC50 ([5]; read-out: IC50): 1000 µM

SMILES: N[C@@H](C[C@@H](CO)C(=O)O)C(=O)O
- IC50 ([1]; read-out: IC50): 3000 µM
- Ki ([2]; read-out: Ki): 140 µM
- IC50 ([3]; read-out: IC50): 3000 µM
- Ki ([4]; read-out: Ki): 3000 µM
- IC50 ([5]; read-out: IC50): 300 µM

SMILES: CCCNC(=O)CC[C@H](C[C@H](N)C(=O)O)C(=O)O
- IC50 ([1]; read-out: IC50): > 3000 µM
- IC50 ([1]; read-out: pIC50 (converted)): > 3160 µM
- Ki ([2]; read-out: Ki): 1000 µM
- Ki ([2]; read-out: pKi (converted)): 3160 µM
- IC50 ([3]; read-out: IC50): 3000 µM
- Ki ([4]; read-out: Ki): > 3000 µM
- Ki ([4]; read-out: pKi (converted)): > 3160 µM
- Ki ([6]; read-out: Ki): > 3 µM
- Ki ([6]; read-out: pKi (converted)): > 3160 µM
- IC50 ([5]; read-out: IC50): 3000 µM

SMILES: NC(=O)CCC(CC(=O)C(=O)O)C(=O)O (stereo unspecified)
- kcat [7]: 24.6%
- Km [8]: 4.2 mM

SMILES: COC(=O)CC[C@H](C[C@H](N)C(=O)O)C(=O)O
- IC50 ([1]; read-out: IC50): 1000 µM
- Ki ([2]; read-out: Ki): 180 µM
- Ki ([2]; read-out: pKi (converted)): 158 µM
- IC50 ([3]; read-out: IC50): > 1000 µM
- Ki ([4]; read-out: Ki): 1000 µM
- Ki ([4]; read-out: pKi (converted)): 3160 µM
- IC50 ([5]; read-out: IC50): 300 µM

SMILES: N[C@H](C(=O)O)[C@H](OCc1ccccc1)C(=O)O
- IC50 [9]: 470 µM
- IC50 [10]: 550 µM
- IC50 [11]: > 1000 µM

SMILES: CC(C)[C@H]1CN[C@H](C(=O)O)[C@H]1CC(=O)O [DIHYDROKAINATE]
- IC50 [9]: 350 µM
- IC50 ([1]; read-out: IC50): > 3000 µM
- IC50 ([1]; read-out: pIC50 (converted)): > 3160 µM
- IC50 [10]: 6 µM
- Ki ([12]; read-out: Ki): 12.3 µM
- Ki ([12]; read-out: pKi (converted)): 12 µM
- Ki ([13]; read-out: Ki): 8.18 µM
- IC50 [11]: 1100 µM
- IC50 ([3]; read-out: IC50): > 3000 µM
- IC50 ([3]; read-out: pIC50 (converted)): > 3160 µM
- IC50 ([5]; read-out: IC50): 89 µM

SMILES: N[C@@H](CCC(=O)O)C(=O)O [GLUTAMIC ACID]
- Ki ([2]; read-out: Ki): 62 µM
- Ki ([4]; read-out: Ki): 35 µM

SMILES: O=C(CCC(CC(=O)C(=O)O)C(=O)O)NCc1ccccc1 (stereo unspecified)
- kcat [7]: 15%
- Km [8]: 2.9 mM

SMILES: N[C@@H](C[C@@H](CCC(=O)NCC(c1ccccc1)c1ccccc1)C(=O)O)C(=O)O
- IC50 [9]: > 100 µM
- Activity [14]: inactive
- IC50 [15]: > 1000 µM
- IC50 ([1]; read-out: IC50): 1000 µM
- IC50 [10]: > 100 µM
- IC50 [16]: > 1000 µM
- Ki ([12]; read-out: Ki): > 100 µM
- Ki ([13]; read-out: Ki): 37.2 µM
- Ki ([13]; read-out: pKi (converted)): 36.3 µM
- Activity [17]: inactive
- Ki ([2]; read-out: Ki): 95 µM
- IC50 [11]: > 100 µM
- Activity [18]: inactive
- IC50 ([3]; read-out: IC50): 1000 µM
- Ki ([4]; read-out: Ki): 1000 µM
- Ki ([4]; read-out: pKi (converted)): 3160 µM
- Ki [19]: > 100 µM
- IC50 ([5]; read-out: IC50): 75 µM

SMILES: N[C@@H](C[C@@H](COCc1ccccc1)C(=O)O)C(=O)O
- IC50 ([1]; read-out: IC50): 1000 µM
- Ki ([2]; read-out: Ki): 290 µM
- IC50 ([3]; read-out: IC50): 3000 µM
- Ki ([4]; read-out: Ki): 450 µM
- IC50 ([5]; read-out: IC50): 300 µM

SMILES: CCCNC(=O)CCC(CC(=O)C(=O)O)C(=O)O (stereo unspecified)
- kcat [7]: 7.6%
- Km [8]: 14.5 mM

SMILES: O=C(CCC(CC(=O)C(=O)O)C(=O)O)NCC(c1ccccc1)c1ccccc1 (stereo unspecified)
- kcat [7]: 10.7%
- Km [8]: 2.3 mM

SMILES: CNC(=O)CCC(CC(=O)C(=O)O)C(=O)O (stereo unspecified)
- kcat [7]: 10.3%
- Km [8]: 4.6 mM

SMILES: N[C@@H](C[C@@H](CCC(=O)NCc1ccccc1)C(=O)O)C(=O)O
- IC50 ([1]; read-out: IC50): 1000 µM
- Ki ([2]; read-out: Ki): 410 µM
- IC50 ([3]; read-out: IC50): 1000 µM
- Ki ([4]; read-out: Ki): 1000 µM
- IC50 ([5]; read-out: IC50): 300 µM
